# Most compounds without a hit are left out; they make up all but 2.4% or so of the library.
# Rpn11 block: Rpn11 (PSMD14) deubiquitinase inhibitors, primary screen, biochemical, fluorescence polarization, uHTS; 360,000 compounds, 0.59% hits; human 26S proteasome, Ub4-pepOG fluorescence polarization; 20S core pre-blocked with epoxomicin; 26S proteasome non-ATPase regulatory subunit 14 (Homo sapiens), O00487; inhibition, % at 20 µM;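 active means inhibition at 20 µM, scaled to each plate's controls, above about 33%, limit read from the data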
# Target sequence (O00487 whole entry, looked up): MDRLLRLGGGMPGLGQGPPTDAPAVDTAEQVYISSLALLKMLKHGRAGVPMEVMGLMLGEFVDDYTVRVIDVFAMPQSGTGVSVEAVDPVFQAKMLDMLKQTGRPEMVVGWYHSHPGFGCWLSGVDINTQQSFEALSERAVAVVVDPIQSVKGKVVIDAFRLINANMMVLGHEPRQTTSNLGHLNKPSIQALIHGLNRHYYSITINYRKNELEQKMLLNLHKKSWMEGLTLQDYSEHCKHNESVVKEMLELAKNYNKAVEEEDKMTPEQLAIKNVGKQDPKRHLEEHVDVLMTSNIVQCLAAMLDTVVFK
# HNF4A DNA FP: change in binding of human HNF4A to DNA, primary screen, biochemical, fluorescence polarization, FITC-DNA; Hepatocyte nuclear factor 4-alpha (Homo sapiens), P41235; 1 h; activity change, % at 10 µM; 360,000 compounds, 0.3% hits; in the data active means activity change above about 30%, passing the limit was not always enough
# Neddylation inh: inhibitors of cullin neddylation, primary screen, biochemical, TR-FRET, uHTS, NAE and Ubc12. NEDD8-conjugating enzyme Ubc12 (Homo sapiens) + NEDD8-activating enzyme E1 regulatory …. inhibition, % at 25 µM. 360,000 compounds, 0.58% hits; in the data active means inhibition above about 36%
# TbMetRS inhib: T. brucei MetRS inhibitors, primary screen, biochemical, luminescence; methionyl-tRNA synthetase (Trypanosoma brucei brucei); purified T. brucei MetRS, ATP depletion, Kinase-Glo luminescence; inhibition, % at 11.9 µM; 360,000 compounds, 0.4% hits;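 active means inhibition above a per-plate cutoff of the control wells' mean inhibition plus 3 SD, cut at about 5.5% in these data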;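 further: 0% = DMSO wells median and 100% = median of wells with control inhibitor compound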
#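 Material – parasite MetRS enzyme · Medium – HEPES-MgCl2-KCl buffer plus DTT, spermine, BSA, pyrophosphatase · Reagent – ATP, methionine and E. coli bulk tRNA substrates · Times – 15 min enzyme-compound preincubation, 2 h reaction, 10 min detection, 25 °C · Measured by – luminescence of leftover ATP · Evaluation – percent inhibition relative to median high and low control wells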
# CSN deneddyl inh: inhibitors of CSN-mediated cullin deneddylation, primary screen, biochemical, fluorescence polarization, uHTS | COP9 signalosome complex subunit 5 (Homo sapiens), Q92905 | Purified CSN, SCF-Nedd8-OG deneddylation | inhibition, % at 12.5 µM | 360,000 compounds, 0.38% hits | AID 651999, 2013;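 active means pattern-corrected inhibition above about 35%, with an unprinted fluorescence ratio check between 0.5 and 1.5, limit read from the data, passing the limit was not always enough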;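 further: 0% = enzyme with substrate and 100% = substrate without enzyme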
# Target sequence (Q92905 whole entry, looked up, one chain of several): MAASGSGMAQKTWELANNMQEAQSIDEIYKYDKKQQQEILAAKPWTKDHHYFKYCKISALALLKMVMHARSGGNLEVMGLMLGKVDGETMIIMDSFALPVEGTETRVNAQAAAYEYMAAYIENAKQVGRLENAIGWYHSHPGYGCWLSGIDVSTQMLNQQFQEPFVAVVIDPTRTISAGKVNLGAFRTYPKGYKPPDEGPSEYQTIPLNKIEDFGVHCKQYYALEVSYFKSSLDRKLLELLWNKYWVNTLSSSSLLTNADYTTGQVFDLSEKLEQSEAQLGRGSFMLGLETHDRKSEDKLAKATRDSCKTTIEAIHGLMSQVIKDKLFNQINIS
#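 Test system: Human Csn5 produced in HEK293T cells | Compound: 12.5 µM single point | Times: 90 min, room temperature | Signal: Fluorescence polarization readout | Read-out basis: % inhibition of substrate cleavage by Csn5 | Controls: no-enzyme wells high, enzyme-with-substrate wells low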
# PREPL inhibitor: PREPL enzyme inhibitors, primary screen, biochemical, fluorescence polarization; recombinant PREPL, fluorescence polarization activity-based probe; inhibition, % at 5.96 µM; AID 2751, 2010; 320,000 compounds, 0.68% hits; Prolyl endopeptidase-like (Homo sapiens), Q4J6C6; in the data active means inhibition above about 43%;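 further: 0% = enzyme with DMSO and 100% = wells lacking enzyme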
# An asterisk follows results filed as active; i = inactive; . = no result shown; + = active, no number.
SMILES,Rpn11 block,HNF4A DNA FP,Neddylation inh,TbMetRS inhib,CSN deneddyl inh,PREPL inhibitor
Cc1cccc2c3c([nH]c12)CCN(C)C3,3.8,1.5,11.3,0.2,-5.4,26.8
O=C(O)c1ccc2c(=O)n3c(nc2c1)/C(=C/c1cccc(Cl)c1Cl)CC3,4.6,-1.5,52.1*,0.2,6.4,0.0
Cc1ccc(NC(=O)COC(=O)c2ccc(S(=O)(=O)NCc3ccco3)cc2)cc1,-4.5,0.2,-8.0,-0.3,-1.9,0.2
CCC[C@@H](CN1CCC[C@H]1CN1C(N)=NC[C@H]1CC(C)C)N1C[C@@H](Cc2ccccc2)N(CCc2ccc(Cl)c(Cl)c2)C1=N,-25.0,3.8,-8.0,-2.1,2.6,41.8
COc1ccccc1Cc1c(C2CCCCC2)nc2ccc(Cl)cn12,15.2,16.8,11.4,-0.1,59.9*,.
COC(=O)C1=C(C)NC2=C(C(=O)C(C(=O)OC)C(c3ccc(OC)cc3)C2)C1c1ccccn1 (centres undefined),5.3,2.6,48.8*,0.8,2.3,-2.9
CC(C)CC1Nc2ncnc(N3CCCCC3)c2N(Cc2ccc(Br)cc2)C1=O (centres undefined),-10.3,2.8,7.8,-0.3,1.7,2.1
COc1ccc(-c2ccc3nnc(SCC(=O)NCC4CCCO4)n3n2)cc1 (centres undefined),0.5,1.1,59.0*,0.2,-7.3,-0.5
COc1cc(/C=N/Nc2nc(Nc3ccccc3)nc(-n3nc(C)cc3C)n2)cc(OC)c1OC,12.8,-1.1,37.2,-0.4,4.2,11.9
CCOC(=O)CC1CCCCN1C(=O)c1cc(COc2cccc3cnccc23)on1 (centres undefined),2.2,3.2,55.6*,0.4,-0.8,20.8
COC(=O)c1cc(C(=O)OCC(=O)c2ccc3c(c2)NC(=O)CO3)cc([N+](=O)[O-])c1,-0.7,5.6,-20.5,-0.4,70.1*,.
CC(C)Oc1ccc(C(=O)Nc2ccc(N3CCCCC3)cc2)cc1,3.6,82.4*,0.4,-1.1,-10.5,-4.2
C#CCOCCOCCOCCNc1nc(N2CCN(C(=O)CCCCCCCCCCNC(=O)Cn3cc(CCCCCN)nn3)CC2)nc(N2CCN(C(=O)CCCCCCCCCCNC(=O)[C@@H]([C@H](C)O)n3cc(C)nn3)CC2)n1,-3.8,0.4,-23.2,-0.5,5.9,39.9
N#Cc1ccc(-c2ccco2)nc1SCC(=O)c1ccc(Cl)cc1,47.7*,16.1,-255.6,1.4,24.2,15.3
CCOC(=O)CNC(=O)N1C[C@H]2CON(C)[C@H]2C[C@H]1c1ccccc1Br,-2.7,-1.1,1.4,-0.3,1.9,.
CCOc1ncccc1C(=O)N1CCN(c2ccc(C(F)(F)F)cn2)CC1,-16.6,91.0*,14.9,-0.7,-15.6,17.0
COc1ccc(CN(C)C(=O)C2CCN(C(=O)Nc3ccccc3)CC2)cc1,-2.9,-2.0,10.9,-0.1,-9.2,-1.6
CC(=O)Oc1ccc(/C=C2/SC(=S)N(Cc3ccccc3)C2=O)cc1,35.0,50.4*,-7.5,1.9,13.2,-0.1
CCN(CC)C(=O)Cn1c(C)c(/C=C/c2cc[n+](C)cc2)c2ccccc21,.,157.7,-216.9,-1.8,99.0*,1.2
COc1ccccc1NS(=O)(=O)c1ccc(C(=O)NCCCN2CCOCC2)cc1,2.1,1.5,2.5,-0.9,1.5,.
CCNc1ccccc1CP(=O)(c1ccccc1)c1ccccc1O (centres undefined),.,.,.,.,.,50.6*
COC(=O)CN1C(=S)N(Cc2ccccc2)C(=O)C1CC(=O)Nc1ccc(Br)cc1 (centres undefined),2.2,-0.3,-5.9,64.2*,4.7,-5.1
Cc1ccc(C(=O)OC2OC(=O)C(Cl)=C2N2CCOCC2)cc1 (centres undefined),-5.6,-0.4,6.4,-1.9,2.5,43.3*
COc1ccccc1CNC(=O)CCNS(=O)(=O)c1cc(Br)cnc1N,-1.9,1.4,-0.9,-0.1,4.9,1.2
O=C1N[C@H](Cc2ccccc2)COC(=O)[C@@H](Cc2ccc(F)cc2)CC/C=C/C[C@H]1CC(=O)N(CCO)Cc1ccccc1,2.1,-32.8,-25.1,0.4,-3.8,30.4
SMILES,Rpn11 block,HNF4A DNA FP,Neddylation inh,TbMetRS inhib,CSN deneddyl inh,PREPL inhibitor
COc1ccc(C(=O)n2cc(C(=O)c3cc(C)ccc3O)cn2)cc1OC,9.4,-4.5,43.9*,-0.5,-9.3,-4.1
Oc1ccc(/C=C/c2ccc3ccccc3n2)cc1,3.0,4.8,.,-0.3,1.6,31.7
CNS(=O)(=O)c1ccc(NC(=O)c2cnn3c(C(F)F)cc(-c4ccccc4)nc23)cc1,-1.7,-10.7,5.7,-0.9,71.8*,4.9
COc1cccc(C2=CC(c3ccc(N(C)C)cc3)n3ncnc3N2)c1 (centres undefined),.,.,.,.,.,63.0*
Nc1nc2c(ncn2[C@@H]2O[C@H](CNS(=O)(=O)c3cccnc3)[C@@H](O)[C@H]2O)c(=O)[nH]1,-1.9,-2.2,2.2,0.0,-3.7,.
O=C(C[C@@H]1C/C=C\C[C@H](Cc2ccc(F)cc2)C(=O)OC[C@@H](Cc2c[nH]c3ccccc23)NC1=O)NCCO,-4.1,0.8,-7.3,-0.3,1.4,32.4
CC(C)OC(=O)CSc1nnc(-c2ccncc2)n1N,-4.5,-0.8,0.5,0.1,-0.5,5.2
CCN(CC)c1ccc2c(-c3ccc(S(=O)(=O)O)cc3S(=O)(=O)[O-])c3ccc(=[N+](CC)CC)cc-3oc2c1,-126.3,-84.5,-33.0,-3.2,-72.4,+
N=c1n(CCN2CCCCC2)c2ccccc2n1CC(O)c1ccc(Cl)c(Cl)c1 (centres undefined),0.0,-2.0,-5.7,-0.2,3.1,49.9*
O=C(NC1CCN(C(=S)NCc2ccco2)CC1)NC12CC3CC(CC(C3)C1)C2,4.0,43.5*,-4.2,-0.9,6.1,3.1
CCOc1ccc2oc(C(=O)OCC(=O)N3CCCC(C)C3)c(C)c2c1 (centres undefined),-5.9,-2.0,59.5*,-0.2,1.0,3.9
Oc1ccc(Cl)cc1C=Nc1ccccc1Br,-0.4,4.0,5.2,0.1,-13.3,0.2
Cc1ccccc1NS(=O)(=O)c1ccc(C(=O)OCC(=O)NCC(C)C)cc1,1.9,31.2*,-3.2,-0.2,2.1,21.1
O=C(Nc1c2c(nn1-c1ccccc1)CS(=O)(=O)C2)c1ccc(Br)o1,0.1,-0.2,-6.1,-0.1,-4.9,.
COc1cc(/C=N/NC(=O)COc2c(C)cc([N+](=O)[O-])cc2C)ccc1OC(=O)c1ccccc1,6.1,-0.3,-4.1,-1.0,4.4,70.5*
O=C(NC1CCCC1)C(C1CC1)n1c(-c2ccncc2)nc2ccccc21 (centres undefined),.,1.3,16.9,-0.4,3.0,.

# Screens from PubChem.
